# Screens: PubChem, several laboratories
# APP 5'UTR act – activators of APP 5'UTR luciferase reporter, primary screen, SH-SY5Y cells | activation, % at 2 µM | 190,000 compounds, 1% hits | SH-SY5Y APP 5'UTR luciferase reporter, luminescence; zero percent = DMSO vehicle wells;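 active = activation above a set limit, based on mean plus 3 SD of controls, cut at about 140% in these data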
# FLuc act counter – FLuc activators, initial screening, artefact control for FLuc-dependent activation tests, biochemical, ATPlite luminescence | Luciferin 4-monooxygenase (Photinus pyralis), P08659 | activation factor at 10 µM | 200,000 tested, under 10 active | AID 1027, 2008 | ATPlite luciferase biochemical, 10 min; 0 = ATP-free wells, 1 = DMSO control;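 active = luciferase activation factor, scaled between plate controls, of at least 2 with compound at 10 µM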
#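 System: luciferase plus luciferin reagent, cell-free; medium: PBS as buffer for the ATP substrate; dosing: test compounds dosed from 2 mM stocks in 100% DMSO; timing: 10 min post-reagent at room temperature; measured by: luminescence measurement of luciferase light output; evaluation: luciferase activation, seen as luminescence increase over controls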
# Rad51 HR inh – human RAD51 strand exchange inhibitors, primary screen, biochemical, fluorescence. DNA repair protein RAD51 homolog 1 (Homo sapiens), Q06609. hRad51 DNA strand exchange, fluorescence dequenching. inhibition, % at 10 µM. 200,000 compounds, 0.085% hits;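 active = inhibition above 40% at the single screening dose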;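 note: 0% = DMSO control wells and 100% = blanks with heterologous ssDNA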
# Target sequence (Q06609 whole entry, looked up): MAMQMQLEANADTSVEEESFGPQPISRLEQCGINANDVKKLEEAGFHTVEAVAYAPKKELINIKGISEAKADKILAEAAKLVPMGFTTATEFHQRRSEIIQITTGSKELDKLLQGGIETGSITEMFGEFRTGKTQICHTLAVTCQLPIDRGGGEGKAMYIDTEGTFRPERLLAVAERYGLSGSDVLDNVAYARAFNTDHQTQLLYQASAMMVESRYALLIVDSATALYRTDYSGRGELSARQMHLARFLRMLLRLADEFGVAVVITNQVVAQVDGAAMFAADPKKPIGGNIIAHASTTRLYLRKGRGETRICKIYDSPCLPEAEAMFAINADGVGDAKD
#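 Material: Human Rad51 nucleoprotein filaments preassembled on unlabelled ssDNA | Also added: Labelled 47-mer dsDNA for strand exchange | Dosing: Single dose, 10 µM final compound | Schedule: 30-min compound preincubation and 15-min exchange, both room temperature | Technique: Fluorescence dequenching at 485/520 nm | Measure: Percent inhibition relative to plate controls and blanks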
# STAT1 act – STAT1 signaling activators, primary screen, cell-based, HTS, luciferase reporter | activation (% of control), % at 5.5 µM | 200,000 compounds, 2.6% hits | NIH 3T3 STAT1-luciferase reporter, IFN-gamma, luminescence; 100% = IFN-gamma alone, no compound;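 active = activation above the screen-wide mean activation plus 3 SD, cut at about 130% in these data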;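 note: raw ratio to IFN-gamma control signal so 100% means no change and 0% no light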
# FLuc inhib CS – firefly luciferase enzyme inhibitors, primary screen, artefact control for luciferase-based inhibitor screens, biochemical, luminescence, ATPLite; inhibition, % at 10 µM; 10 min; Luciferin 4-monooxygenase (Photinus pyralis), P08659; 200,000 compounds, 1.5% hits; AID 1006, 2008;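 active = inhibition above about 50% when tested at 10 µM, limit read from the data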
# NF-kB neuron act – activators of NF-kB expression in neurons, primary screen, cell-based, HTS; AID 1239, 2008; 190,000 compounds, 1.6% hits; fold change at 12.5 µM; human neuronal cells, NF-kB reporter expression; hits give high values; in the data active = fold change above about 3.3
# An asterisk follows results filed as active; . = no result shown. This is a sample that favours compounds with a hit; in the whole collection about 3.9% have one here.
SMILES,APP 5'UTR act,FLuc act counter,Rad51 HR inh,STAT1 act,FLuc inhib CS,NF-kB neuron act
Oc1ccc2ccccc2c1Br,18,1,43*,96,-3,1.1
O=C(c1ccc(Cl)cc1)c1coc2ccc(O)cc12,129,0.8,-2,107,18,8.8*
COc1cc(NC(=O)Cn2nc(C(F)(F)F)c(Br)c2C)cc([N+](=O)[O-])c1,4,1.1,.,87,-9,0.98
COc1ccc(C(=O)c2cc3cccc(OC)c3o2)cc1,99,0.5,3,150*,49,4.2*
CCCCOc1ccc(C(=O)NCCc2cccs2)cc1,53,0.7,.,134*,30,2.5
CCOC(=O)C(=O)Cc1nc2ccccc2s1,.,.,-23,.,.,.
CC1CCC/C(=N\NC(=O)Nc2ccccc2)C1 (centres undefined),36,0.6,10,120,36,2
CN=C1S/C(=C\c2cc(C)n(-c3ccccc3F)c2C)C(=O)N1C,120,0.2,-6,100,82*,0.61
CC(=O)NC(=S)Nc1ccc(-c2nc3ccc(C)cc3s2)cc1,110,0.9,5,125,14,3.7*
CC(=O)Nc1ccccc1NC(=O)C/C(C)=N/NC(=O)c1ccccn1,104,1.1,3,131*,-5,1.4
CCN(Cc1nc2cc(OC)c(OC)cc2c(=O)[nH]1)C(=O)c1ccc(S(=O)(=O)N(C)C)cc1,-6,1,0,100,1,1.1
Nc1nnc(CC(=O)N/N=C/c2cccc(OCCOc3ccccc3)c2)s1,90,1,2,129*,-2,1.5
Fc1ccccc1CSc1nnc(-c2ccccc2)o1,139*,0.9,1,145*,9,5*
CCN1CCN(c2nc(N)c([N+](=O)[O-])c(Nc3ccc(C)c(C)c3)n2)CC1,27,1.1,3,89,-8,1.4
O=C(Nc1cccn2ncnc12)c1ccc(Cl)cc1Cl,-4,1,4,91,-2,1
c1ccc(CCNc2nc3ccccc3s2)cc1,31,1,-1,119,3,2.2
CCCCCCCOc1ccc(-c2ccc(C#N)cn2)cc1,6,1,-2,108,-4,1.1
O=C(NC1=NCCS1)c1cccc(N2C(=O)c3ccccc3C2=O)c1,-9,1,41*,99,0,0.84
O=C(Nc1cnccn1)Nc1ccc(Cl)cc1Cl,33,1.1,0,117,-6,1.3
COc1ccc(OC)c(NC(=O)c2ccccc2NS(=O)(=O)c2cccc3cccnc23)c1,-23,1,56*,97,-4,1.4
CCOC(=O)c1cnn2c(C)cc(-c3ccc(F)cc3)nc12,82,0.8,20,146*,17,3
Clc1ccc(/C=N/Nc2nc(Cl)nc3ccccc23)cc1,28,0.7,4,133*,32,1.6
Cn1ccnc1C(O)(c1ccccc1)c1ccccc1,.,.,-8,.,.,.
Cc1ccc(NC(=O)CCCSc2nc3ccccc3[nH]2)cc1,13,1.1,11,95,-7,1.1
CCOC(=O)c1sc(NC(=O)COC(=O)C(CCSC)NC(C)=O)nc1C (centres undefined),.,1,2,91,-3,1.1
SMILES,APP 5'UTR act,FLuc act counter,Rad51 HR inh,STAT1 act,FLuc inhib CS,NF-kB neuron act
Cc1ccc(-c2csc(NC(=S)NC(=O)c3cccs3)n2)cc1,-3,1.1,-1,106,-6,1.1
COc1cccc(C(=O)Cn2c(=N)n(C)c3ccccc32)c1,229*,0.7,0,84,32,4.4*
CC(=O)Nc1ccccc1OC(C)C(=O)NC(C)c1ccc(F)cc1 (centres undefined),16,1,12,103,-3,0.95
CN1CCN(S(=O)(=O)c2cccc(C(=O)NCc3ccc(Cl)cc3)c2)CC1,25,1.1,-7,99,-6,1
CSc1nc(=S)c2[nH]c(=S)[nH]c2[nH]1,.,.,0,.,.,.
O=C(Nc1cccc(F)c1)Nc1ccccn1,69,0.9,-8,148*,14,2.7
O=C(N/N=C\c1ccc(Oc2ccccc2)cc1)c1csnn1,5,0.8,-5,137*,25,7.5*
COC(=O)C1=C(C)N(Cc2cccnc2)C(=O)/C1=C\c1sccc1C,-16,1.1,2,92,-6,1.3
N#Cc1cccc(C#N)c1Oc1ccc(N)cc1,.,.,8,.,.,.
O=C(O)CCCNS(=O)(=O)/C=C/c1ccccc1,4,1.1,9,102,-9,1.4
O=C(NC(=S)N(CCO)Cc1ccccc1)c1ccc(S(=O)(=O)N2CCCC2)cc1,-13,1,1,99,-4,1.3
C/C(=N\NC(=O)c1ccccc1)c1ccc2c(c1)OCO2,45,0.7,-3,117,30,2.1
CC1CCCC(C)N1C(=O)c1cc2ncc(CCCl)cn2n1 (centres undefined),-10,1,18,102,-3,1.1
COc1ccc(C(=O)N/N=C/c2ccccc2C(=O)O)cc1OC,.,.,41*,.,.,.
CCOC(=O)c1ccc2[nH]c(C)c(C)c2c1,43,.,-4,115,.,2.1
C=CCn1c(N)c(C(=O)Nc2ccc(C)cc2)sc1=S,-8,0.9,.,131*,12,1.8
Fc1cccc(-c2cc3nc4c(c(NCc5ccco5)n3n2)CCCC4)c1,166*,0.7,9,143*,26,4.6*
O=C(Nc1ccc2c(c1)OCCO2)C1CCC1,16,1,-1,104,0,1.3
CC/C(=N\NC(=O)c1ccoc1C)c1ccc(C)o1,114,1,4,130*,0,2
O=C(Nc1ccc(Cl)cc1)OCc1ccccn1,71,0.9,-4,144*,9,2.6
COc1ccc(C(=O)COC(=O)c2cccnc2Cl)c(OC)c1,50,0.7,-6,141*,31,1.8
COc1ccc(Cn2c(SCC#N)nc3ccc(N4CCOCC4)cc3c2=O)cc1,60,1.1,-3,136*,-7,2.9
CCOc1cc(NS(=O)(=O)c2ccc(NC(C)=O)cc2)c(OCC)cc1NC(=O)c1cccs1,-10,1,.,93,2,0.92
